The target of series [1] is Mitogen-activated protein kinase kinase kinase 11 (Homo sapiens, UniProt Q16584). Put plainly: Inhibition of MAP3K11 (unknown origin).
A short description of series [2]: Stability in human liver microsomes at 1 uM in presence of NADPH cofactor. It counts as ADME, microsome. To be noted: read-out: Stability. Background: Microsomes from liver hold many membrane-bound enzymes, among them those of drug oxidation.
The target of series [3] is Interleukin-1 receptor-associated kinase 4 (Homo sapiens, UniProt Q9NWZ3). Put plainly: Inhibition of untagged IRAK4 (unknown origin).
Interleukin-1 receptor-associated kinase 4, sequence (Q9NWZ3 whole entry): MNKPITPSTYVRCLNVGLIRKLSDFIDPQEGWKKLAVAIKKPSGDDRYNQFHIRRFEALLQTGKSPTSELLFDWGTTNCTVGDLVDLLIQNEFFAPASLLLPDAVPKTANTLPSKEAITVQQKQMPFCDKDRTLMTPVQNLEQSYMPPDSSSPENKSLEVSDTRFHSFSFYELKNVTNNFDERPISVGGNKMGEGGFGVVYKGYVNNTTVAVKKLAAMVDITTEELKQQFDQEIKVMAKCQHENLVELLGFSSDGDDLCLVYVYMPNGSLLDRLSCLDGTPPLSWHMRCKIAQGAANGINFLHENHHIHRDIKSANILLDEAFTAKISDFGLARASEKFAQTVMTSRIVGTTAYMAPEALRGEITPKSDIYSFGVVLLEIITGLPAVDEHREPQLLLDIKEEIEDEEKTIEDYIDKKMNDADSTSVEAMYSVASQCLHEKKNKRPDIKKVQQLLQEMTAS
Series [4] has as its target Serine/threonine-protein kinase tousled-like 1 (Homo sapiens, UniProt Q9UKI8). As to the kind of experiment: Inhibition of TLK1 (unknown origin).
In series [5] the target is Receptor-type tyrosine-protein kinase FLT3 (Homo sapiens, UniProt P36888). Put plainly: Inhibition of wild-type FLT3 (unknown origin).
Receptor-type tyrosine-protein kinase FLT3, sequence (P36888 whole entry): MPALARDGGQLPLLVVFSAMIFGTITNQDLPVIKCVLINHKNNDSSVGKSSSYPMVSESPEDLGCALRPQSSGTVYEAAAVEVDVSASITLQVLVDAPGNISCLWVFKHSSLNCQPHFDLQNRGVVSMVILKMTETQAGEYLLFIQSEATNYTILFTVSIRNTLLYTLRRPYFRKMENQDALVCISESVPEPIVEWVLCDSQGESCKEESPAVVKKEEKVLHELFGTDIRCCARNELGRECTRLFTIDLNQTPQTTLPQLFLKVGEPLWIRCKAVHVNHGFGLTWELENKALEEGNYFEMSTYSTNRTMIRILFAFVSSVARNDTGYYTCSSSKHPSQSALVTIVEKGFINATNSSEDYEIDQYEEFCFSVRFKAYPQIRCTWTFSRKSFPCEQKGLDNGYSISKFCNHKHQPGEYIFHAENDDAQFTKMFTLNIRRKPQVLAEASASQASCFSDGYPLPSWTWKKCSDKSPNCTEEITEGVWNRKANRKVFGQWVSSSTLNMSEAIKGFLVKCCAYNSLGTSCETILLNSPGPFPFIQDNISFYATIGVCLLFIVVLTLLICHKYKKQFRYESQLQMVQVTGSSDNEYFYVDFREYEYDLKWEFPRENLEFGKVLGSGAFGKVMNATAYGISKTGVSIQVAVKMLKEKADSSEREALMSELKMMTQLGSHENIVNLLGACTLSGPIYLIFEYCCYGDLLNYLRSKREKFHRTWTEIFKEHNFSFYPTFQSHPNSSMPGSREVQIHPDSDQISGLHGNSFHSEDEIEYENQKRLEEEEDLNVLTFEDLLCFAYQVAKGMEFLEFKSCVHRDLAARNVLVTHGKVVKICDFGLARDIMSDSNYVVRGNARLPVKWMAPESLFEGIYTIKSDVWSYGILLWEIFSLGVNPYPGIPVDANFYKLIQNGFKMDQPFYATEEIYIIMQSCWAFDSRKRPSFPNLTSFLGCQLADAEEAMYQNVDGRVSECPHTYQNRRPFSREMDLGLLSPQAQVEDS
Series [6] has as its target T1, Inhibitor of nuclear factor kappa-B kinase subunit epsilon (Homo sapiens, UniProt Q14164).
T1 sequence (Q14164 whole entry): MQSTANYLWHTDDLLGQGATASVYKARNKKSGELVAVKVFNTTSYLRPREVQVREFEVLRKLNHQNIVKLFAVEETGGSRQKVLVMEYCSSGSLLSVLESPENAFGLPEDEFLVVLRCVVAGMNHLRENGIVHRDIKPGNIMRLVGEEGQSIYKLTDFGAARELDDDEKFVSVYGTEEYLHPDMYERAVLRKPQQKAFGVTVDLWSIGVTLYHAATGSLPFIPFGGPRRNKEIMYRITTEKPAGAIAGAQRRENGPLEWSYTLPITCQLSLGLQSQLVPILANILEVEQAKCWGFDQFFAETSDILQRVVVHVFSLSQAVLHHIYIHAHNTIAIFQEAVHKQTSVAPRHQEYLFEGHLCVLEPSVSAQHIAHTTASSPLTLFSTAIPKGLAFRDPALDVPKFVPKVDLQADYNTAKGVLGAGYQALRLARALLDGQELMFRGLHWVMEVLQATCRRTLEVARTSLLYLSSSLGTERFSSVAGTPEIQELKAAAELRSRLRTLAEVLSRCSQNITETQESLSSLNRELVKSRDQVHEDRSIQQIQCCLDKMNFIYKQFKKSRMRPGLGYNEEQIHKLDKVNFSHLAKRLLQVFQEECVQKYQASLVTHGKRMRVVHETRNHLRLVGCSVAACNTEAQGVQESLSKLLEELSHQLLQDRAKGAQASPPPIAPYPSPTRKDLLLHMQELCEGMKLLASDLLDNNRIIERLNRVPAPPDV
As to the kind of experiment: Inhibition of recombinant human full-length N-terminal GST-fused/His6-tagged IKKepsilon (M1 to V716 residues) expressed in Sf9 insect cells using ERLLDDRHDSGLDSMKDEE peptide as substrate measured after 60 mins by ADP-Glo kinase assay.

The nature of series [7]: Cytotoxicity against human EJM cells assessed as cell viability at 25 uM after 6 hrs by CellTiter Glo luminescent assay relative to control. Type of series: cell-based. To be noted: read-out: Activity. In short, it runs like this:
(§1)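 Cells seeded at 5 x 10^3 per well and exposed for 6 h to the compound (10, 25, 50 or 100 µM) or to DMSO vehicle. Viability was read as intracellular ATP by CellTiter Glo luminescence.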

Series [8] can be described thus: Cytotoxicity against human MDA-MB-231 cells assessed as cell viability at 100 uM after 6 hrs by CellTiter Glo luminescent assay relative to control. As to conditions: read-out: Activity. It counts as cell-based. In a few lines:
as §1
On the technique in general: Cellular ATP, detected with luciferase, serves as a proxy for viable cell number.

Series [9] concerns the target Tyrosine-protein kinase CSK (Homo sapiens, UniProt P41240). As to the kind of experiment: Inhibition of CSK (unknown origin).
Series [10] addresses 5'-AMP-activated protein kinase catalytic subunit alpha-1 (Homo sapiens, UniProt Q13131). Put plainly: Inhibition of AMPK alpha1 (unknown origin) (1 to 550 residues).
Series [11] concerns the target Serine/threonine-protein kinase PLK1 (Homo sapiens, UniProt P53350). As to the kind of experiment: Inhibition of PLK1 (unknown origin).
Series [12] concerns the target Mitogen-activated protein kinase 1 (Homo sapiens, UniProt P28482). Put plainly: Inhibition of ERK2 (unknown origin).
For series [13], the target named is Serine/threonine-protein kinase Chk2 (Homo sapiens, UniProt O96017). As to the kind of experiment: Inhibition of CHK2 (unknown origin).
Serine/threonine-protein kinase Chk2, sequence (O96017 whole entry): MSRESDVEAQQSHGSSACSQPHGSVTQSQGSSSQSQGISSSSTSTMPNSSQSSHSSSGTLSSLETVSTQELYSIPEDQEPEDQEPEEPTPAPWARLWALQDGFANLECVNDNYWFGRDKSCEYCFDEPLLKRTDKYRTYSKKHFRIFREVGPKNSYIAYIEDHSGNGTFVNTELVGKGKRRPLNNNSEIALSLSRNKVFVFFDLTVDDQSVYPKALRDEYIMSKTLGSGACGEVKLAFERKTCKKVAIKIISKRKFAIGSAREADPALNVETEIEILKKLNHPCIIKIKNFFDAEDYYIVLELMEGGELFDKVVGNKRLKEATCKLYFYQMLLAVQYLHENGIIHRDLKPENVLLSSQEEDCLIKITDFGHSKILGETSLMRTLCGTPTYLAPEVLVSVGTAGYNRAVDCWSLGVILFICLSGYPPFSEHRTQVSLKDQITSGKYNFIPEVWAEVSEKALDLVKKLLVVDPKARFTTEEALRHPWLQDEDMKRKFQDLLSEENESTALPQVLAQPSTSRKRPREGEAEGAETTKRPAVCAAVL
The target in series [14] is 3-phosphoinositide-dependent protein kinase 1 (Homo sapiens, UniProt O15530). As to the kind of experiment: Inhibition of PDK1 (unknown origin).
3-phosphoinositide-dependent protein kinase 1, sequence (O15530 whole entry, the tested form may be a part): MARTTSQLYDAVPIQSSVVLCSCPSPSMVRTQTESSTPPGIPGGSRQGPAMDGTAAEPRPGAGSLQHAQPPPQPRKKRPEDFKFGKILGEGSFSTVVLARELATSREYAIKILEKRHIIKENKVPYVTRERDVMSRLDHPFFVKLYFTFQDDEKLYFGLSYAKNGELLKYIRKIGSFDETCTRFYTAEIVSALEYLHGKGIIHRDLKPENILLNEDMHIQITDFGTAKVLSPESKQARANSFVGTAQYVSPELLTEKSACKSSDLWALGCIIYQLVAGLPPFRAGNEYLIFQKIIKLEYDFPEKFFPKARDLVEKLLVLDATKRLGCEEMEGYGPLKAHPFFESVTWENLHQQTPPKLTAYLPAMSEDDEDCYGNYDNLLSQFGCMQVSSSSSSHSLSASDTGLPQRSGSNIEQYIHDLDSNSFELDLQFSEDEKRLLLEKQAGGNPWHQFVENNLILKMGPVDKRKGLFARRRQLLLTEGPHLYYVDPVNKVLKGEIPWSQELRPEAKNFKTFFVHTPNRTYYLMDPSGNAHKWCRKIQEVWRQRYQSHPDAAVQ
The species entered for a further series is Mus musculus. Put plainly: Inhibition of mouse NIK kinase domain V480L mutant.
The target of another series is SRSF protein kinase 2 (Homo sapiens, UniProt P78362). Put plainly: Inhibition of SRPK2 (unknown origin).
Series [15] deals with T2, Inhibitor of nuclear factor kappa-B kinase subunit beta (Homo sapiens, UniProt O14920).
T2 sequence (O14920 whole entry): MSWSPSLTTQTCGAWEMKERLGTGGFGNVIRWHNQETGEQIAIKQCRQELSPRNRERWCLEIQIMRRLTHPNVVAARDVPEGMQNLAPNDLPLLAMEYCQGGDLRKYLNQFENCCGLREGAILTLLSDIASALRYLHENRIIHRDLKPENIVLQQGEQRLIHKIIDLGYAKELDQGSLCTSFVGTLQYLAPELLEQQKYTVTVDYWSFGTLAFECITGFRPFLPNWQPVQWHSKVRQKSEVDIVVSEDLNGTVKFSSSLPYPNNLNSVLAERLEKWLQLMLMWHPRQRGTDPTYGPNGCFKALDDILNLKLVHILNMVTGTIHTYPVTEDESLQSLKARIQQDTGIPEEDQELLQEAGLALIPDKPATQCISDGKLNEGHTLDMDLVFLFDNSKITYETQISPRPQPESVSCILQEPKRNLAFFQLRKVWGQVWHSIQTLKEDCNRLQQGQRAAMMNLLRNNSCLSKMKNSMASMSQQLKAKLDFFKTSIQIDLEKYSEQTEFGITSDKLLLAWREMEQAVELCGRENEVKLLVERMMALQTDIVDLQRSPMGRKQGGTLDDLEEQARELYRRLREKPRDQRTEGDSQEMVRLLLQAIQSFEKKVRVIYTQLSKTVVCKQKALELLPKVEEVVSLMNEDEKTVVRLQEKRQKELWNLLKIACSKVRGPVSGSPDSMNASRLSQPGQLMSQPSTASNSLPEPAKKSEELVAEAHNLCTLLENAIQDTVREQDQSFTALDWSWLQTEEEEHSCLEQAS
Put plainly: Inhibition of recombinant human full-length N-terminal GST-fused/His6-tagged IKKbeta (M1 to S756 residues) expressed in Sf9 insect cells using ERLLDDRHDSGLDSMKDEE peptide as substrate measured after 60 mins by ADP-Glo kinase assay. Background: ADP-Glo first removes unused ATP, then detects ADP through luciferase.

For series [16], the target named is Casein kinase II subunit alpha (Homo sapiens, UniProt P68400). Put plainly: Inhibition of CK2-alpha1 (unknown origin).
Casein kinase II subunit alpha, sequence (P68400 whole entry): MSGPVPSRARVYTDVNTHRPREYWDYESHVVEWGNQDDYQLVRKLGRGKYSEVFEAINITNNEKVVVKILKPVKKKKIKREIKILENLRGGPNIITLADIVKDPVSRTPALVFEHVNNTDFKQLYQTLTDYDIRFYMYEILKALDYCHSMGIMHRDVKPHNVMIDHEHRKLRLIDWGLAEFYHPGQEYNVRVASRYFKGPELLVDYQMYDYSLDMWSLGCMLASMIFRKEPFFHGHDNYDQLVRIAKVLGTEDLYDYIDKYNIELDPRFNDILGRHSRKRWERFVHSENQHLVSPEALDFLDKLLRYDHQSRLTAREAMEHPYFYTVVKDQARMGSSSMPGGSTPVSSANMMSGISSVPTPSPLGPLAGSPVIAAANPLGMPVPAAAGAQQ
Series [17] concerns the target Tyrosine-protein kinase JAK1 (Homo sapiens, UniProt P23458). As to the kind of experiment: Inhibition of JAK1 (unknown origin).
The test system of the next series is MDA-MB-231. As to the kind of experiment: Inhibition of NFkappaB activation in human MDA-MB-231 cells at 100 uM after 6 hrs by dual luciferase reporter gene assay relative to control. It counts as cell-based. In a few lines: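 Cells were nucleofected with the pGL4.32 NF-κB-RE firefly luciferase and pGL4.74 TK-Renilla plasmids (3 µg, 10:1 ratio) and cultured for 24 h at 37 °C. Compound (10, 25, 50 or 100 µM) was then added for 6 h. Firefly luminescence was normalised to Renilla from the same sample and expressed as % of vehicle control. Means ± SD of three independent experiments.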

Structures are written as SMILES. The source made the active and inactive calls. No cut-off for these calls is given here.

This note sets out measurements from ChEMBL document CHEMBL4257503, “N-Acetyl-3-aminopyrazoles block the non-canonical NF-kB cascade by selectively inhibiting NIK” (Medchemcomm, 2018).

A word on the IC50: it is the point on the concentration scale where inhibition reaches its midpoint. A word on the inhibition: it is the relative decrease from the control value, in per cent.

5'-AMP-activated protein kinase catalytic subunit alpha-1, sequence (Q13131 whole entry, the tested form may be a part): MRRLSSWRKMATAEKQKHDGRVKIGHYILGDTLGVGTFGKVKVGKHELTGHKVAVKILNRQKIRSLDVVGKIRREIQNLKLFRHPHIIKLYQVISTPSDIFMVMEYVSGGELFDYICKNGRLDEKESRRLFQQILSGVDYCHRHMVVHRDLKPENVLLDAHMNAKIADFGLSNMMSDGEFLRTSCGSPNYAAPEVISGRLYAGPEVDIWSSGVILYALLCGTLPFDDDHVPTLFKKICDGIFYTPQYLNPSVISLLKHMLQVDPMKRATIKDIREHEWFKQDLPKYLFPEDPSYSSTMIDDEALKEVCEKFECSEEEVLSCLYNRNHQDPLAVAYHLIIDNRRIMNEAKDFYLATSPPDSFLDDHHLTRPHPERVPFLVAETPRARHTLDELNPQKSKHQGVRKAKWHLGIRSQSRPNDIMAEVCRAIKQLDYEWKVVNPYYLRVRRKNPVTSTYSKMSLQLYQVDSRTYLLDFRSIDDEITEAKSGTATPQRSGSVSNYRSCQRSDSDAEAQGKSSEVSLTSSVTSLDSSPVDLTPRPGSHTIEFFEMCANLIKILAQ
Tyrosine-protein kinase JAK1, sequence (P23458 whole entry): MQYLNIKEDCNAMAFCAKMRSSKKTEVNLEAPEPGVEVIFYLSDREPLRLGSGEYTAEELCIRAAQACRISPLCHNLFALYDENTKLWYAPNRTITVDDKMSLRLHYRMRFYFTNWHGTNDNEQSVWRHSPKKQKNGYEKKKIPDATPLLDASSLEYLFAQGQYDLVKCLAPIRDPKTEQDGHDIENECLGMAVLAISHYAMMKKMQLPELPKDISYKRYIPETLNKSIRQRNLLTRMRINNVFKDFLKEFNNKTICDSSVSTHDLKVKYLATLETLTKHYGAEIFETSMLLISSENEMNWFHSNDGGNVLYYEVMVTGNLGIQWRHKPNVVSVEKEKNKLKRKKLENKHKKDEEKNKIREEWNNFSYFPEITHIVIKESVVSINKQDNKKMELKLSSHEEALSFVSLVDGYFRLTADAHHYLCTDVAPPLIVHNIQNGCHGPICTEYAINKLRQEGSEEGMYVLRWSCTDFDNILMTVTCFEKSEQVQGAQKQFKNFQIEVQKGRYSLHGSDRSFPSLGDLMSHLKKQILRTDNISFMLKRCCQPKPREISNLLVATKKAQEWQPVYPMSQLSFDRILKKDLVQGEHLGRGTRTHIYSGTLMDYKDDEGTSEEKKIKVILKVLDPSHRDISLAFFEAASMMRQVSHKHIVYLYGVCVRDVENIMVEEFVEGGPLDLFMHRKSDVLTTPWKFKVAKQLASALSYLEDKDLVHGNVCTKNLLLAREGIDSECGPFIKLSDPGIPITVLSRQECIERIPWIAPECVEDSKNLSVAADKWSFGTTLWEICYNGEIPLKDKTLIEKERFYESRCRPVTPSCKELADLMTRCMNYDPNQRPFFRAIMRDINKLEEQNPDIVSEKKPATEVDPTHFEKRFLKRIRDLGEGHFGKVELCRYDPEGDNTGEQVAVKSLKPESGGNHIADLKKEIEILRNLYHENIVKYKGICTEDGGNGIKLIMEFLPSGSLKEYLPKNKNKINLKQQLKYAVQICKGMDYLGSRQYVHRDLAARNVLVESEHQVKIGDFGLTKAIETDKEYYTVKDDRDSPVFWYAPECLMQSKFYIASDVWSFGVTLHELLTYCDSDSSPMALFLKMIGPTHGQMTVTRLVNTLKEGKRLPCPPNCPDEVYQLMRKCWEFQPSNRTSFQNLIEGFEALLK
Mitogen-activated protein kinase 1, sequence (P28482 whole entry): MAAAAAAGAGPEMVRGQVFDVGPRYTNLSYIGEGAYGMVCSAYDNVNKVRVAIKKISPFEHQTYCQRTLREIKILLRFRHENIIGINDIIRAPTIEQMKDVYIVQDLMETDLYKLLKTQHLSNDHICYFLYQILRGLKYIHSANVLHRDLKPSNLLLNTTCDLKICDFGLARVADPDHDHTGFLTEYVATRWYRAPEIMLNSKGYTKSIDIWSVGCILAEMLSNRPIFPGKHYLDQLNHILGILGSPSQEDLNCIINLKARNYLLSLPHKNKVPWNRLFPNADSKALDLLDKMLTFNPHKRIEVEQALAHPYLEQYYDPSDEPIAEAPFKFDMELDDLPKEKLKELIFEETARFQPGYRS

As to `CC(=O)n1nc(C)c(-c2ccc(Cl)c(Cl)c2)c1N`, the IC50 in series [1], in series [3], in series [4], in [5], in [6] and in [9] was greater than 100 µM throughout. For the same compound, the IC50 (in [10]; in series [11]; in [12]; in [13]; in [14]; at SRSF protein kinase 2) was greater than 100 µM in each case. Besides, the IC50 in [15], in series [16] and in [17] was greater than 100 µM throughout. Also, in [2], the remaining at 1 µM was found to be 1%. In addition, the viability at 6 h, 25 µM in [7] was no less than 80%. In addition, the viability at 6 h, 100 µM in [8] is no less than 80%. For the same compound, the inhibition entry in the series listed under Mus musculus was “inactive”. Further, the inhibition in the series with MDA-MB-231 was -0.77%.
